# Active and inactive are the calls of the source. The calls are words filed in the database; no cut-off is given here.
# Legend:
# Cavia porcellus [1] = assay: Cmax in Dunkin Hartley guinea pig at 1.25 mg/kg, ip after 0.5 hrs post dose; assay type: ADME, organism-based; design: dose 1.25 mg/kg, route intraperitoneal; settings: in vivo
# [2] = target: T1, Tyrosine-protein phosphatase non-receptor type 1 (Homo sapiens, UniProt P18031); assay: Inhibition of human PTP1B using pNPP as substrate preincubated for 15 mins followed by substrate addition and measured after 15 mins
# T1 sequence (P18031 whole entry): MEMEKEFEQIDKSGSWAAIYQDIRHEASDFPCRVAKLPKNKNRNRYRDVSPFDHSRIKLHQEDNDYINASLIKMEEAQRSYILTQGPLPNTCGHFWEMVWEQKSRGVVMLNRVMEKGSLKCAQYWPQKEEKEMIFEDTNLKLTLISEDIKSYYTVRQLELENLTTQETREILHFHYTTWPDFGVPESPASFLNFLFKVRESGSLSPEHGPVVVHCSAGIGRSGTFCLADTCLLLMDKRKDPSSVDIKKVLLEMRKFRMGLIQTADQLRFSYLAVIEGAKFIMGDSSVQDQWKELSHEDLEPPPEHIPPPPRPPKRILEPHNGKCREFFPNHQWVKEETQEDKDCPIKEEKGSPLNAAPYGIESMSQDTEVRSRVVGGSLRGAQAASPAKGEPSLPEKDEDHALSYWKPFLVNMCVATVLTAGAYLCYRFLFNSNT
# [3] = target: Dual specificity protein phosphatase 3 (Homo sapiens, UniProt P51452); assay: Inhibition of human VHR using pNPP as substrate preincubated for 15 mins followed by substrate addition and measured after 15 mins
# How it was run: (§1)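 His-tagged MptpA/MptpB expressed in E. coli BL21(DE3); VHR and hPTP1B purified as GST fusions with the tag cleaved. 0.5 μg protein in Tris/BisTris/acetate buffer (pH 7 MptpB, 6.5 MptpA, 6 hPTP1B, 5 VHR) with compound at 0–250 μM, 15 min at room temperature. pNPP added to 0.35 mM for 15 min, quenched with NaOH, read at 405 nm against a pNP curve. No-enzyme blanks.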
# Cavia porcellus [4] = assay: Oral bioavailability in Dunkin Hartley guinea pig at 3.5 mg/kg; assay type: ADME, organism-based; settings: in vivo
# Cavia porcellus [5] = assay: AUCinfinity in Dunkin Hartley guinea pig at 3.5 mg/kg, po; assay type: ADME, organism-based; design: dose 3.5 mg/kg, route oral, time infinity; settings: in vivo, BLD = below limit of detection
# [6] = Inhibition of Mycobacterium tuberculosis H37Rv His-tagged ptpA expressed in Escherichia coli BL21(DE3) using pNPP as substrate preincubated for 15 mins followed by substrate addition and measured after 15 mins; how it was run: as §1
# Cavia porcellus [7] = assay: AUCinfinity in Dunkin Hartley guinea pig at 1.25 mg/kg, ip; assay type: ADME, organism-based; design: dose 1.25 mg/kg, time infinity, route intraperitoneal; settings: in vivo
# Cavia porcellus [8] = assay: Half life in Dunkin Hartley guinea pig at 3.5 mg/kg, po; assay type: ADME, organism-based; settings: in vivo, BLD = below limit of detection
# Cavia porcellus [9] = assay: Half life in Dunkin Hartley guinea pig at 1.25 mg/kg, ip; assay type: ADME, organism-based; settings: in vivo
# Cavia porcellus [10] = assay: Cmax in Dunkin Hartley guinea pig at 3.5 mg/kg, po after 0.25 hrs post dose; assay type: ADME, organism-based; design: dose 3.5 mg/kg, route oral; settings: in vivo, BLD = below limit of detection
# Cavia porcellus [11] = assay: Cmax in Dunkin Hartley guinea pig at 2.5 mg/kg, ip after 0.5 hrs post dose; assay type: ADME, organism-based; design: dose 2.5 mg/kg, route intraperitoneal; settings: in vivo
# Cavia porcellus [12] = assay: AUCinfinity in Dunkin Hartley guinea pig at 5 mg/kg, po; assay type: ADME, organism-based; design: dose 5 mg/kg, time infinity, route oral; settings: in vivo, BLD = below limit of detection
# Cavia porcellus [13] = assay: Half life in Dunkin Hartley guinea pig at 2.5 mg/kg, ip; assay type: ADME, organism-based; settings: in vivo
# Cavia porcellus [14] = assay: Cmax in Dunkin Hartley guinea pig at 5 mg/kg, po after 0.25 hrs post dose; assay type: ADME, organism-based; design: dose 5 mg/kg, route oral; settings: in vivo, BLD = below limit of detection
# Cavia porcellus [15] = assay: AUCinfinity in Dunkin Hartley guinea pig at 2.5 mg/kg, ip; assay type: ADME, organism-based; design: dose 2.5 mg/kg, time infinity, route intraperitoneal; settings: in vivo
# Cavia porcellus [16] = assay: Oral bioavailability in Dunkin Hartley guinea pig at 5 mg/kg; assay type: ADME, organism-based; settings: in vivo
# J774.A1 = assay: Cytotoxicity against mouse J774A.1 cells assessed as reduction in cell viability at 50 to 150 uM after 24 hrs by MTT assay; assay type: cell-based; settings: j774.a1, 24 h
# How it was run: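 MTT viability assay in J774A.1 cells seeded at 6 × 10^3/well and adhered overnight. Inhibitor in DMSO or DMSO only added for 24 h. MTT (5 mg/mL in PBS) added for 4 h, formazan dissolved in DMSO with Sorensen's glycine buffer, absorbance read at 570 nm.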
# Cavia porcellus [17] = assay: Half life in Dunkin Hartley guinea pig at 5 mg/kg, po; assay type: ADME, organism-based; settings: in vivo, BLD = below limit of detection
# Cavia porcellus [18] = assay: Toxicity in Hartley Duncan guinea pig assessed as body weight increase at 50 to 100 mg/kg/day, po administered for 7 days; assay type: organism-based; settings: in vivo, 168 h
# How it was run: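 Male Hartley guinea pigs (n = 5) given the compound orally once daily for 7 days at 50 or 100 mg kg–1, as a pre-infection tolerability study. Animals were monitored for adverse drug effects and body-weight change. Plasma and lung drug levels were taken at 2 and 24 h after the last dose.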
# [19] = tested on: Mycobacterium tuberculosis; assay: Antibacterial activity against Mycobacterium tuberculosis H37Rv infected in acute TB infection induced Hartley Duncan guinea pig model assessed as log reduction in bacterial burden in lungs at 100 mg/kg/day, po administered at 24 hrs post infection measured after 4 weeks post infection; assay type: functional
# How it was run: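 Guinea pigs infected by aerosol with 96 CFU M. tuberculosis H37Rv, 4 per group. Compound (100 mg/kg) or vehicle given orally daily for 4 weeks from 24 h post infection. Lung bacterial burden measured relative to vehicle.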
# [20] = tested on: Mycobacterium tuberculosis; assay: Antibacterial activity against Mycobacterium tuberculosis H37Rv infected in chronic TB infection induced Hartley Duncan guinea pig model assessed as log reduction in bacterial burden in lungs at 100 mg/kg/day, po administered at 24 hrs post infection measured after 4 weeks post infection; assay type: functional
# How it was run: (§2)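 Guinea pigs infected by aerosol with 63 CFU M. tuberculosis, 5 per group, and left untreated for 28 days; baseline lung and spleen burden taken at day 28. Compound (100 mg/kg) or vehicle then given orally daily for 4 weeks. Lung and spleen CFU compared with vehicle.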
# [21] = tested on: Mycobacterium tuberculosis; assay: (§3) Antimycobacterial activity against Mycobacterium tuberculosis H37Rv infected in chronic TB infection induced Hartley Duncan guinea pig model assessed as reduction in necrotic lesions in lungs at 100 mg/kg/day, po administered at 24 hrs post infection measured after 56 days post infection by hematoxylin and eosin staining-based assay; assay type: functional, organism-based
# How it was run: (§4)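 Chronic aerosol model (63 CFU; oral 100 mg/kg daily for 4 weeks from day 28). Lungs and spleens inspected at 56 days post infection. Tissue fixed in formalin, paraffin-embedded, cut at about 5 μm and stained with hematoxylin and eosin; lesions and granulomas compared with vehicle.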
# [22] = tested on: Mycobacterium tuberculosis; assay: as §3, with “spleen” for “lungs”; assay type: functional, organism-based; how it was run: as §4
# Cavia porcellus [23] = assay: Oral bioavailability in Dunkin Hartley guinea pig at 8 mg/kg; assay type: ADME, organism-based; settings: in vivo
# [24] = tested on: Mycobacterium tuberculosis; assay: Antibacterial activity against Mycobacterium tuberculosis H37Rv infected in chronic TB infection induced Hartley Duncan guinea pig model assessed as log reduction in bacterial burden in spleen at 100 mg/kg/day, po administered at 24 hrs post infection measured after 4 weeks post infection; assay type: functional; how it was run: as §2
# Cavia porcellus [25] = assay: Cmax in Dunkin Hartley guinea pig at 8 mg/kg, po after 0.25 hrs post dose; assay type: ADME, organism-based; design: dose 8 mg/kg, route oral; settings: in vivo
# [26] = Plasma concentration in Hartley Duncan guinea pig at 100 mg/kg, po measured at 2 hrs; assay type: ADME, organism-based, Cavia porcellus
# How it was run: (§5)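 Guinea pigs (n = 5) given 100 mg/kg orally once daily for 7 days. Plasma and lung drug levels measured at 2 h and at 24 h after the last dose, as peak and trough.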
# Cavia porcellus [27] = assay: Half life in Dunkin Hartley guinea pig at 4 mg/kg, ip; assay type: ADME, organism-based; settings: in vivo
# [28] = Drug uptake in Hartley Duncan guinea pig lungs at 100 mg/kg, po measured at 2 hrs; assay type: ADME, organism-based, Cavia porcellus; settings: lung, read-out: Drug uptake; how it was run: as §5
# Cavia porcellus [29] = assay: AUCinfinity in Dunkin Hartley guinea pig at 8 mg/kg, po; assay type: ADME, organism-based; design: dose 8 mg/kg, route oral, time infinity; settings: in vivo
# Cavia porcellus [30] = assay: Cmax in Dunkin Hartley guinea pig at 4 mg/kg, ip after 0.5 hrs post dose; assay type: ADME, organism-based; design: dose 4 mg/kg, route intraperitoneal; settings: in vivo
# [31] = Plasma concentration in Hartley Duncan guinea pig at 100 mg/kg, po measured at 24 hrs; assay type: ADME, organism-based, Cavia porcellus; how it was run: as §5
# Cavia porcellus [32] = assay: Half life in Dunkin Hartley guinea pig at 8 mg/kg, po; assay type: ADME, organism-based; settings: in vivo
# [33] = tested on: Mycobacterium tuberculosis; assay: as §3, with “reduction of granulomatous infiltration” for “reduction”, “spleen” for “necrotic lesions in lungs”; assay type: functional, organism-based; how it was run: as §4
# [34] = Kinetic solubility of the compound after 90 mins; assay type: physicochemical; settings: 1.5 h
# [35] = tested on: Mycobacterium tuberculosis; assay: as §3, with “of granulomatous infiltration” for “in necrotic lesions”; assay type: functional, organism-based; how it was run: as §4
# [36] = target: T2, Phosphotyrosine protein phosphatase (Mycobacterium tuberculosis) (UniProt A0A045ISB3); assay: Inhibition of Mycobacterium tuberculosis H37Rv ATCC 35837 ptpB infected in human THP1 cells assessed as reduction in intracellular bacterial burden at 20 to 100 uM after 72 hrs post infection relative to DMSO-treated control; assay type: cell-based
# T2 sequence (whole entry): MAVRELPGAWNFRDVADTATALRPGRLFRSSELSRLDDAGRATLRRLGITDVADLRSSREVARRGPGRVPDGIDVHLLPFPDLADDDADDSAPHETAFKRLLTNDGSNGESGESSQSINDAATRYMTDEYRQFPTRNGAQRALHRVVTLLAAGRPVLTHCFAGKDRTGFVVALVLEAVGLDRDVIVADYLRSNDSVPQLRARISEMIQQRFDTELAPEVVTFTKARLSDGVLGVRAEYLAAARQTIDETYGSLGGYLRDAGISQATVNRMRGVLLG
# How it was run: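 PMA-differentiated THP1 cells (1 × 10^6/well) in RPMI with 10% FBS. Inhibitor (0, 20 or 80 μM in DMSO) added, then infected with thawed M. tuberculosis at MOI 1:1 for 3 h and washed 4 times. Medium and inhibitor renewed at 24 h. Cells lysed in 0.05% SDS at 72 h; CFU plated in duplicate and counted after 3 weeks. Triplicate.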
# [37] = Permeability of the compound at 200 uM after 5 hrs by PAMPA assay; assay type: ADME; settings: read-out: permeability
# [38] = target: T2, Phosphotyrosine protein phosphatase (Mycobacterium tuberculosis); assay: Inhibition of RFP expressing Mycobacterium tuberculosis H37Rv ATCC 35837 ptpB infected in mouse RAW264.7 cells assessed as prolongation association of PI3P to FYVE2X-FGFP on bacterial phagosome at 80 uM by live-cell imaging method; assay type: cell-based
# How it was run: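 RAW264.7 cells transfected with EGFP-2xFYVE plasmid using JetPEI. Next day infected with RFP-M. tuberculosis H37Rv at MOI 5:1, with compound at 80 μM added together with the bacteria. Imaged live immediately, every 30 s, to follow PI3P on phagosomes.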
# Cavia porcellus [39] = assay: AUCinfinity in Dunkin Hartley guinea pig at 4 mg/kg, ip; assay type: ADME, organism-based; design: dose 4 mg/kg, route intraperitoneal, time infinity; settings: in vivo
# Dual specificity protein phosphatase 3, sequence (P51452 whole entry, the tested form may be a part): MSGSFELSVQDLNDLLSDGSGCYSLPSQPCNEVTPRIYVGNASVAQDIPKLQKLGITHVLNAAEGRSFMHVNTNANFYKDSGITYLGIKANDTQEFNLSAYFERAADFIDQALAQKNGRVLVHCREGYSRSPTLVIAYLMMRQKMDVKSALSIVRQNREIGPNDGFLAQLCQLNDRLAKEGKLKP
compound,measurement,setting,value
O=C(O)c1noc(-c2ccccc2)c1-c1cccc(-c2cc(Cl)cc(Cl)c2)c1,Cmax,Cavia porcellus [1],746 ng/mL
same,IC50,[2],48 µM
same,IC50,[3],12.3 µM
same,F,Cavia porcellus [4],< 13%
same,AUC,Cavia porcellus [5],Bld
same,IC50,[6],6.5 µM
same,AUC,Cavia porcellus [7],1742 ng·h/mL
same,t1/2,Cavia porcellus [8],Bld
same,t1/2,Cavia porcellus [9],1.3 h
same,Cmax,Cavia porcellus [10],Bld
O=C(O)c1noc(-c2ccccc2)c1-c1cccc(-c2cc(Cl)c(O)c(Cl)c2)c1,IC50,[2],127 µM
same,Cmax,Cavia porcellus [11],3714 ng/mL
same,IC50,[3],10.5 µM
same,AUC,Cavia porcellus [12],Bld
same,IC50,[6],33.7 µM
same,t1/2,Cavia porcellus [13],0.7 h
same,Cmax,Cavia porcellus [14],Bld
same,AUC,Cavia porcellus [15],4968 ng·h/mL
same,F,Cavia porcellus [16],< 4%
same,Activity,J774.A1,Non-Toxic
same,t1/2,Cavia porcellus [17],Bld
Cc1onc(C(=O)O)c1-c1cccc(-c2cc(Cl)c(O)c(Cl)c2)c1,Activity,Cavia porcellus [18],> 5%
same,Activity,[19],0.9 deltalog10CFU
same,Activity,[20],1 deltalog10CFU
same,Activity,[21],Active
same,Activity,[22],Active
same,F,Cavia porcellus [23],156%
same,Activity,[24],1 deltalog10CFU
same,Cmax,Cavia porcellus [25],111099 ng/mL
same,concentration at 2 h,[26],1750 ng/mL
same,t1/2,Cavia porcellus [27],1.4 h
same,concentration at 2 h,[28],623 ng/g
same,AUC,Cavia porcellus [29],230407 ng·h/mL
same,Cmax,Cavia porcellus [30],31519 ng/mL
same,concentration at 24 h,[31],35 ng/mL
same,t1/2,Cavia porcellus [32],5.1 h
same,Activity,[33],Active
same,Kinetic_solubility,[34],200 µM
same,Activity,[35],Active
same,inhibition,[36],< 63%
same,"Papp at 5 h, 200 µM",[37],7.81 ×10⁻⁶ cm/s
same,TIME,[38],< 0.2 h
same,AUC,Cavia porcellus [39],71854 ng·h/mL
